Assays:
[1] = target: T1, UDP-glucuronosyltransferase 1A9 (Homo sapiens, UniProt O60656); experiment: Drug metabolism in human liver microsomes assessed as UGT1A9-mediated unbound intrinsic glucuronidation clearance at 1 uM after 30 to 60 mins by LC-MS/MS analysis; format: ADME
T1 sequence (O60656 whole entry): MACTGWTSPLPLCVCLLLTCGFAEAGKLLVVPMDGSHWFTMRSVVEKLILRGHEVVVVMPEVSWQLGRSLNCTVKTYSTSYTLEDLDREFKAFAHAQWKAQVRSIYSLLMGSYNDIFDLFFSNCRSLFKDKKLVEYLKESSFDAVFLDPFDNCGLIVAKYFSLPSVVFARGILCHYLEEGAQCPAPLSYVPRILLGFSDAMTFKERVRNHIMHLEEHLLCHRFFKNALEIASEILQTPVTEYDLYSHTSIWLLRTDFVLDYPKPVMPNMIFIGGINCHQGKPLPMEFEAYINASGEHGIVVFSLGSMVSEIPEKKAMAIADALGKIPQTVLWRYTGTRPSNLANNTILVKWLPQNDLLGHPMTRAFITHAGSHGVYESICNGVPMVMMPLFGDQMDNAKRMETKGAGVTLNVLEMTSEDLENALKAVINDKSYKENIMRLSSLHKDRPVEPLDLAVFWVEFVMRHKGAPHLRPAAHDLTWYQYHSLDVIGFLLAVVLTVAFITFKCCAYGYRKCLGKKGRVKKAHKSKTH

[2] = Glucuronidation clearance in human liver microsomes in presence of bovine serum albumin; format: ADME
[3] = Drug metabolism in human intestinal microsomes assessed as UGT1A8/2B7-mediated unbound intrinsic glucuronidation clearance at 1 uM after 30 to 60 mins by LC-MS/MS analysis in presence of 2% bovine serum albumin; format: ADME, Intestine
[4] = Unbound intrinsic glucuronidation clearance in human intestinal microsomes at 1 uM after 30 to 60 mins by LC-MS/MS analysis in presence of UDP-glucuronosyltransferase; format: ADME, Intestine, Microsome
Method in brief: (§1)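 Alamethicin-activated pooled microsomes (HLM 150 donors; HKM 8; HIM 18). Drug at 1 μM final, preincubated 5 min at 37°C in 0.1 M phosphate pH 7.1 with 3.45 mM MgCl2, 1.15 mM EDTA, 115 μM saccharic acid lactone. Started with […] cofactor (5 mM final), 30–60 min. Cofactor-free controls. Parent depletion by LC-MS/MS, single-exponential k. Corrected by HLM-dialysis fu,inc. Duplicates; n=3 (HIM n=1).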

Liver microsome [5] = experiment: Unbound intrinsic glucuronidation clearance in human liver microsomes at 1 uM after 30 to 60 mins by LC-MS/MS analysis in presence of UDP-glucuronosyltransferase and 1% bovine serum albumin; format: ADME
[6] = Renal clearance in human; format: ADME, organism-based, Kidney; settings: in vivo
Liver microsome [7] = experiment: Fraction metabolized glucuronidation in human liver microsomes in presence of UDP-glucuronosyltransferase; format: ADME
[8] = target: T1, UDP-glucuronosyltransferase 1A9; experiment: Drug metabolism in human kidney microsomes assessed as UGT1A9-mediated unbound intrinsic glucuronidation clearance at 1 uM after 30 to 60 mins by LC-MS/MS analysis; format: ADME
[9] = Fraction unbound in human plasma
[10] = Fraction unbound in human kidney microsomes at 1 uM after 30 to 60 mins by LC-MS/MS analysis; format: ADME
[11] = Fraction unbound in human intestinal microsomes at 1 uM after 30 to 60 mins by LC-MS/MS analysis; format: ADME, Intestine, Microsome
[12] = Unbound intrinsic glucuronidation clearance in human kidney microsomes at 1 uM after 30 to 60 mins by LC-MS/MS analysis in presence of UDP-glucuronosyltransferase; format: ADME, microsome; method in brief: as §1
[13] = Fraction unbound in human liver microsomes at 1 uM after 30 to 60 mins by LC-MS/MS analysis in presence of 1% bovine serum albumin; format: ADME; settings: liver microsomes
[14] = Glucuronidation clearance in human liver microsomes; format: ADME
[15] = Fraction unbound in human liver microsomes at 1 uM after 30 to 60 mins by LC-MS/MS analysis; format: ADME
[16] = target: T1, UDP-glucuronosyltransferase 1A9; experiment: Ratio of UGT1A9-mediated unbound intrinsic glucuronidation clearance in human kidney microsomes to UGT1A9-mediated unbound intrinsic glucuronidation clearance in human intestinal microsomes at 1 uM in presence of 1% bovine serum albumin; format: ADME
[17] = Clearance in iv dosed human; format: ADME, organism-based; settings: in vivo
Liver microsome [18] = experiment: Fraction metabolized glucuronidation in human liver microsomes in presence of UDP-glucuronosyltransferase and bovine serum albumin; format: ADME
[19] = Unbound intrinsic glucuronidation clearance in human kidney microsomes at 1 uM after 30 to 60 mins by LC-MS/MS analysis in presence of UDP-glucuronosyltransferase and 1% bovine serum albumin; format: ADME, microsome
[20] = target: T1, UDP-glucuronosyltransferase 1A9; experiment: Ratio of UGT1A9-mediated unbound intrinsic glucuronidation clearance in human kidney microsomes to UGT1A9-mediated unbound intrinsic glucuronidation clearance in human liver microsomes at 1 uM; format: ADME
Method in brief: (§2)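 Unbound intrinsic clearance measured by substrate depletion in kidney and liver microsomes (1 μM drug, 0.1 M phosphate pH 7.1, 5 mM cofactor, 37°C, LC-MS/MS), without or with 1% BSA. Values scaled per g tissue; ratio taken as mean scaled kidney over mean scaled liver value.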

[21] = target: T1, UDP-glucuronosyltransferase 1A9; experiment: Ratio of UGT1A9-mediated unbound intrinsic glucuronidation clearance in human intestinal microsomes to UGT1A9-mediated unbound intrinsic glucuronidation clearance in human liver microsomes at 1 uM; format: ADME
[22] = target: T1, UDP-glucuronosyltransferase 1A9; experiment: Ratio of UGT1A9-mediated unbound intrinsic glucuronidation clearance in human kidney microsomes to UGT1A9-mediated unbound intrinsic glucuronidation clearance in human intestinal microsomes at 1 uM; format: ADME
[23] = Ratio of unbound intrinsic glucuronidation clearance in human intestinal microsomes in presence of 1% bovine serum albumin to unbound intrinsic glucuronidation clearance in human intestinal microsomes in absence of bovine serum albumin; format: ADME, Intestine, Microsome
Method in brief: (§3)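 Unbound intrinsic glucuronidation clearance measured by parent-drug depletion in intestinal or kidney microsomes, once with 1% BSA and once without, under otherwise matched conditions (1 μM drug, pH 7.1 phosphate, 5 mM cofactor, 37°C). Each value was corrected for fu,inc. The ratio is the mean clearance with BSA over the mean without.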

[24] = target: T1, UDP-glucuronosyltransferase 1A9; experiment: Drug metabolism in human liver microsomes assessed as UGT1A9-mediated unbound intrinsic glucuronidation clearance at 1 uM after 30 to 60 mins by LC-MS/MS analysis in presence of 1% bovine serum albumin; format: ADME
Liver microsome [25] = experiment: Unbound intrinsic glucuronidation clearance in human liver microsomes at 1 uM after 30 to 60 mins by LC-MS/MS analysis in presence of UDP-glucuronosyltransferase; format: ADME; method in brief: as §1
[26] = Ratio of unbound intrinsic glucuronidation clearance in human kidney microsomes in presence of 1% bovine serum albumin to unbound intrinsic glucuronidation clearance in human kidney microsomes in absence of bovine serum albumin; format: ADME, microsome; method in brief: as §3
[27] = target: T1, UDP-glucuronosyltransferase 1A9; experiment: Ratio of UGT1A9-mediated unbound intrinsic glucuronidation clearance in human kidney microsomes to UGT1A9-mediated unbound intrinsic glucuronidation clearance in human liver microsomes at 1 uM in presence of 1% bovine serum albumin; format: ADME; method in brief: as §2
[28] = target: T1, UDP-glucuronosyltransferase 1A9; experiment: Drug metabolism in human kidney microsomes assessed as UGT1A9-mediated unbound intrinsic glucuronidation clearance at 1 uM after 30 to 60 mins by LC-MS/MS analysis in presence of 1% bovine serum albumin; format: ADME
[29] = Unbound intrinsic glucuronidation clearance in human intestinal microsomes at 1 uM after 30 to 60 mins by LC-MS/MS analysis in presence of UDP-glucuronosyltransferase and 1% bovine serum albumin; format: ADME, Intestine, Microsome
[30] = Ratio of drug level blood to plasma in human; format: ADME; settings: blood and plasma
[31] = target: T1, UDP-glucuronosyltransferase 1A9; experiment: Drug metabolism in human intestinal microsomes assessed as UGT1A9-mediated unbound intrinsic glucuronidation clearance at 1 uM after 30 to 60 mins by LC-MS/MS analysis; format: ADME, Intestine
[32] = target: T1, UDP-glucuronosyltransferase 1A9; experiment: Ratio of UGT1A9-mediated unbound intrinsic glucuronidation clearance in human intestinal microsomes to UGT1A9-mediated unbound intrinsic glucuronidation clearance in human liver microsomes at 1 uM in presence of 1% bovine serum albumin; format: ADME

- CL free [1]: 3.13 mL/min/g
- CLhep predicted [2]: 3.97 mL/min/kg
- CL free [3]: 0.292 mL/min/g
- CL free [4]: 11.8 µL/min/mg
- CL free (Liver microsome [5]): 233 µL/min/mg
- CL renal [6]: 0.01 mL/min/kg
- Drug metabolism (Liver microsome [7]): 0.95
- CL free [8]: 3.75 mL/min/g
- fraction unbound [9]: 0.01
- fraction unbound at 1 µM [10]: 0.91
- fraction unbound at 1 µM [11]: 0.71
- CL free [12]: 293 µL/min/mg
- fraction unbound at 1 µM [13]: 0.18
- CLhep predicted [14]: 3.97 mL/min/kg
- fraction unbound at 1 µM [15]: 0.83
- Ratio [16]: 14.8
- clearance [17]: 2.49 mL/min/kg
- Drug metabolism (Liver microsome [18]): 0.95
- CL free [19]: 1370 µL/min/mg
- Ratio [20]: 1.2
- Ratio [21]: 0.078
- Ratio [22]: 15.4
- Ratio [23]: 4.7
- CL free [24]: 9.32 mL/min/g
- CL free (Liver microsome [25]): 78.2 µL/min/mg
- Ratio [26]: 4.9
- Ratio [27]: 1.89
- CL free [28]: 17.6 mL/min/g
- CL free [29]: 57.8 µL/min/mg
- blood plasma ratio [30]: 0.6
- CL free [31]: 0.244 mL/min/g
- Ratio [32]: 0.128
SMILES: COc1c(C)c2c(c(O)c1C/C=C(\C)CCC(=O)O)C(=O)OC2 [MYCOPHENOLIC ACID]
